Published values from different studies.
Compare with care: the assays were run in different laboratories. Values after ≈ are worked out from the molar mass of the structure shown.

Structure (SMILES)	target or system	assay	test system	conditions	endpoint	value
CCCCCCCCCCCCCCCCCCOc1ccccc1CC(=O)OCC[N+]1(C)CCCC1	NCI-H522	cell growth or viability, SRB	–	10 µM	inhibition	93.2%
c1ccc(Oc2ccc(Nc3c4c(nc5ccccc35)CCC4)cc2)cc1	Leishmania donovani	parasite growth, resazurin	–	promastigote	IC50	0.6 µM
CCCCCCCCC1NCCc2cc(O)c(O)cc21 (stereo not drawn)	–	ABTS scavenging	–	10 min, dark	IC50	47.5 µM
CCCCCCCCCCCCCCCCCCOc1ccccc1CC(=O)OCC[N+]1(C)CCCCC1	NCI-H522	cell growth or viability, SRB	–	10 µM	inhibition	66.7%
COc1cc(/C=C/C(=O)CC(=O)/C=C/c2ccc(O)c(OC)c2)ccc1O	–	ABTS scavenging	–	20 min	IC50	165 µg/mL
C[C@@H]1[C@H](O)[C@@H](C)/C=C/C=C/C=C/C=C/C=C/C=C/C=C/[C@H](O[C@@H]2O[C@H](C)[C@@H](O)[C@H](N)[C@@H]2O)C[C@@H]2O[C@](O)(C[C@@H](O)C[C@@H](O)[C@H](O)CC[C@@H](O)C[C@@H](O)CC(=O)O[C@H]1C)C[C@H](O)[C@H]2C(=O)O	Leishmania donovani	parasite growth, imaging	THP-1	20 nM, intracellular, amastigote	inhibition	7%
Oc1cc2c(cc1O)C(Cc1ccccc1)NCC2 (stereo not drawn)	–	ABTS scavenging	–	10 min, dark	IC50	8.14 µM
O=C1O[C@H]([C@@H](O)CO)C(O)=C1O	–	ABTS scavenging, absorbance	–	dark	IC50	5.42 µg/mL
CCCCCCCCCC1NCCc2cc(O)c(O)cc21 (stereo not drawn)	–	ABTS scavenging	–	10 min, dark	IC50	57.3 µM
CN1CCN(S(=O)(=O)c2ccc(-c3ccc4nncc(Nc5ncc(Cl)cn5)c4c3)cc2)CC1	Leishmania donovani	parasite growth	–	intracellular, amastigote	EC50	0.035 µg/mL (≈ 0.0706 µM)
O=C(O)CCC(=O)OCCN(Cc1ccc(Oc2ccc([N+](=O)[O-])cc2)cc1)C(=O)C(Cl)Cl	Leishmania donovani	parasite growth, resazurin	–	72 h, promastigote	IC50	2.68 µM
CCCCCCCCCCCCCCCCOP(=O)([O-])OCC[N+](C)(C)C	Leishmania donovani	parasite growth	THP-1	40 µM, intracellular, amastigote	inhibition	100%
COc1cccc(C2NCCc3cc(O)c(O)cc32)c1 (stereo not drawn)	–	ABTS scavenging	–	10 min, dark	IC50	11.2 µM
CCOc1ccc(Nc2c3c(nc4ccccc24)CCC3)cc1	Leishmania donovani	parasite growth	THP-1	intracellular, amastigote	IC50	0.592 µM
CCCCCCCCCCC1NCCc2cc(O)c(O)cc21 (stereo not drawn)	–	ABTS scavenging	–	10 min, dark	IC50	69.9 µM
